In brackets after ≈: the same amount, converted by molar mass. Activity calls are given as the source filed them. The calls are words filed in the database; no cut-off is given here.
What was measured:
[1] = system: Rhizopus arrhizus; assay: Antifungal activity against drug-susceptible Rhizopus oryzae UTHSC 02-2882 by broth microdilution method; format: functional
Summary of the method: (§1)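 Broth microdilution MIC in µg/ml, run per the CLSI (formerly NCCLS) guideline for filamentous fungi, M38-A2.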

[2] = system: Rhizopus arrhizus; assay: Antifungal activity against drug-susceptible Rhizopus oryzae UTHSC 06-731 by broth microdilution method; format: functional
[3] = system: Rhizopus arrhizus; assay: Antifungal activity against drug-susceptible Rhizopus oryzae UTHSC 06-1351 by broth microdilution method; format: functional
Summary of the method: (§2)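 Posaconazole MIC in ug/ml, determined by broth microdilution following the CLSI guidelines for moulds (M38-A2).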

[4] = system: Rhizopus arrhizus; assay: Antifungal activity against drug-susceptible Rhizopus oryzae UTHSC 05-3132 by broth microdilution method; format: functional; summary of the method: as §2
[5] = system: Rhizopus arrhizus; assay: Antifungal activity against drug-intermediate Rhizopus oryzae UTHSC 07-365 by broth microdilution method; format: functional; summary of the method: as §1
[6] = system: Rhizopus arrhizus; assay: Antifungal activity against drug-susceptible Rhizopus oryzae UTHSC 04-443 at 5 ug by disk diffusion assay; format: functional; conditions: read-out: DIZ
Summary of the method: (§3)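 Neo-Sensitabs tablet diffusion on Mueller-Hinton agar, following guidelines for molds; 9 mm tablets containing 5 µg posaconazole; inhibition zone diameter measured in mm; zone breakpoints applied at 24 h.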

[7] = system: Rhizopus arrhizus; assay: Antifungal activity against drug-susceptible Rhizopus oryzae UTHSC 06-731 at 5 ug by disk diffusion assay; format: functional; conditions: read-out: DIZ
[8] = system: Rhizopus arrhizus; assay: Antifungal activity against drug-susceptible Rhizopus oryzae UTHSC 06-329 at 5 ug by disk diffusion assay; format: functional; conditions: read-out: DIZ
Summary of the method: (§4)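 Neo-Sensitabs tablet diffusion on Mueller-Hinton agar, run per the mould guidelines. Tablets are 9 mm in diameter and carry 5 ug posaconazole. The read-out is the inhibition zone diameter in mm.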

[9] = system: Rhizopus arrhizus; assay: Antifungal activity against drug-susceptible Rhizopus oryzae UTHSC 05-1502 at 5 ug by disk diffusion assay; format: functional; conditions: read-out: DIZ; summary of the method: as §3
[10] = system: Rhizopus arrhizus; assay: Antifungal activity against drug-susceptible Rhizopus oryzae UTHSC 06-2457 at 5 ug by disk diffusion assay; format: functional; conditions: read-out: DIZ; summary of the method: as §4
[11] = system: Rhizopus arrhizus; assay: Antifungal activity against drug-susceptible Rhizopus oryzae UTHSC 05-2447 at 5 ug by disk diffusion assay; format: functional; conditions: read-out: DIZ; summary of the method: as §3
[12] = system: Rhizopus arrhizus; assay: Antifungal activity against drug-susceptible Rhizopus oryzae UTHSC 03-299 at 5 ug by disk diffusion assay; format: functional; conditions: read-out: DIZ; summary of the method: as §3
[13] = system: Rhizopus arrhizus; assay: Antifungal activity against drug-susceptible Rhizopus oryzae UTHSC 05-3111 at 5 ug by disk diffusion assay; format: functional; conditions: read-out: DIZ; summary of the method: as §4
[14] = system: Rhizopus arrhizus; assay: Antifungal activity against drug-intermediate Rhizopus oryzae UTHSC 04-3109 at 5 ug by disk diffusion assay; format: functional; conditions: read-out: DIZ
Summary of the method: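 Neo-Sensitabs tablet diffusion on Mueller-Hinton agar, following the guidelines for molds. Tablets were 9 mm in diameter and held 5 µg of drug. The read-out was inhibition zone diameter in mm.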

[15] = system: Rhizopus arrhizus; assay: Antifungal activity against drug-susceptible Rhizopus oryzae UTHSC 06-4133 after 24 to 48 hrs; format: functional
Summary of the method: (§5)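 Minimum fungicidal concentration taken from the broth microdilution plates. From each well with complete inhibition (optically clear), 20 ul is plated on potato dextrose agar. Plates are incubated at 35°C for 24 to 48 h. The MFC is the lowest drug concentration giving no growth.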

[16] = system: Rhizopus arrhizus; assay: Antifungal activity against drug-susceptible Rhizopus oryzae UTHSC 04-1241 after 24 to 48 hrs; format: functional
Summary of the method: (§6)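 Minimum fungicidal concentration: 20 µl from each microdilution well showing complete inhibition (optically clear) plated on potato dextrose agar, incubated 35°C for 24 to 48 h; MFC taken as lowest drug concentration giving no growth.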

[17] = system: Rhizopus arrhizus; assay: Antifungal activity against drug-susceptible Rhizopus oryzae UTHSC 06-89 after 24 to 48 hrs; format: functional
[18] = system: Rhizopus arrhizus; assay: Antifungal activity against drug-susceptible Rhizopus oryzae UTHSC 04-1613 after 24 to 48 hrs; format: functional; summary of the method: as §6
[19] = system: Rhizopus arrhizus; assay: Antifungal activity against drug-susceptible Rhizopus oryzae UTHSC 06-1080 after 24 to 48 hrs; format: functional; summary of the method: as §5
[20] = system: Rhizopus arrhizus; assay: Antifungal activity against drug-susceptible Rhizopus oryzae UTHSC 06-329 after 24 to 48 hrs; format: functional; summary of the method: as §5
[21] = system: Rhizopus arrhizus; assay: Antifungal activity against drug-susceptible Rhizopus oryzae UTHSC 05-1502 after 24 to 48 hrs; format: functional; summary of the method: as §6
[22] = system: Rhizopus arrhizus; assay: Antifungal activity against drug-susceptible Rhizopus oryzae UTHSC 05-3132 after 24 to 48 hrs; format: functional; summary of the method: as §5
[23] = system: Rhizopus arrhizus; assay: Antifungal activity against drug-susceptible Rhizopus oryzae UTHSC 03-547 after 24 to 48 hrs; format: functional; summary of the method: as §6
[24] = system: Rhizopus arrhizus; assay: Antifungal activity against drug-susceptible Rhizopus oryzae UTHSC 06-3827 after 24 to 48 hrs; format: functional; summary of the method: as §5
[25] = system: Rhizopus arrhizus; assay: Antifungal activity against drug-susceptible Rhizopus oryzae UTHSC 05-1679 after 24 to 48 hrs; format: functional; summary of the method: as §6
[26] = system: Rhizopus arrhizus; assay: Antifungal activity against drug-intermediate Rhizopus oryzae UTHSC 03-3165 after 24 to 48 hrs; format: functional
[27] = system: Rhizopus arrhizus; assay: Antifungal activity against drug-intermediate Rhizopus oryzae UTHSC 07-365 infected in OF1 mouse assessed as increase in mouse survival at 20-30 mg/kg, po bid treated 24 hrs after fungal infection; format: functional, organism-based
Summary of the method: (§7)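 Survival model in male OF1 mice, 30 g. Mice were immunosuppressed 1 day before infection with cyclophosphamide 200 mg/kg i.p. plus 5-fluorouracil 150 mg/kg i.v., then infected i.v. via lateral tail vein with 2 × 10^4 CFU in 0.2 ml saline. Oral gavage at 10, 20 or 30 mg/kg BID began 24 h post-challenge for 7 days. Ceftazidime 5 mg/day s.c. was given days 1–7. Groups of 10 were checked daily for 20 days; untreated controls.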

[28] = system: Rhizopus arrhizus; assay: Antifungal activity against drug-intermediate Rhizopus oryzae UTHSC 05-3032 infected in OF1 mouse assessed as increase in mouse survival at 20-30 mg/kg, po bid treated 24 hrs after fungal infection; format: functional, organism-based; summary of the method: as §7
[29] = system: Rhizopus arrhizus; assay: Antifungal activity against drug-intermediate Rhizopus oryzae UTHSC 04-3109 infected in OF1 mouse assessed as increase in mouse survival at 20-30 mg/kg, po bid treated 24 hrs after fungal infection; format: functional, organism-based; summary of the method: as §7
[30] = system: Rhizopus arrhizus; assay: Antifungal activity against drug-intermediate Rhizopus oryzae infected in OF1 mouse assessed as mouse survival at 30 mg/kg, po bid treated 24 hrs after fungal infection; format: functional; summary of the method: as §7
[31] = system: Rhizopus arrhizus; assay: Antifungal activity against drug-intermediate Rhizopus oryzae UTHSC 07-365 infected in OF1 mouse assessed as reduction in kidney fungal load at 10-30 mg/kg, po bid treated 24 hrs after fungal infection; format: functional, organism-based
Summary of the method: (§8)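 Tissue burden in immunosuppressed male OF1 mice, using cyclophosphamide 200 mg/kg i.p. plus 5-fluorouracil 150 mg/kg i.v. on day −1. Mice received 2 × 10^4 CFU i.v. by tail vein, then oral gavage at 10, 20 or 30 mg/kg BID from 24 h post-challenge, with ceftazidime cover; untreated controls. Groups of 10 were killed on day 4. Kidneys and brains were homogenized in 2 ml saline, serially diluted 10-fold, plated on PDA and counted after 24 h at 35°C.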

[32] = system: Rhizopus arrhizus; assay: Antifungal activity against drug-intermediate Rhizopus oryzae UTHSC 07-365 infected in OF1 mouse assessed as reduction in brain fungal load at 10-30 mg/kg, po bid treated 24 hrs after fungal infection; format: functional, organism-based; summary of the method: as §8
[33] = system: Rhizopus arrhizus; assay: Antifungal activity against drug-intermediate Rhizopus oryzae UTHSC 05-3032 infected in OF1 mouse assessed as reduction in brain fungal load at 10-30 mg/kg, po bid treated 24 hrs after fungal infection; format: functional, organism-based; summary of the method: as §8
[34] = system: Rhizopus arrhizus; assay: Antifungal activity against drug-intermediate Rhizopus oryzae UTHSC 03-3165 by broth microdilution method; format: functional; summary of the method: as §1

Question: What does the source list for `CC[C@@H]([C@H](C)O)n1ncn(-c2ccc(N3CCN(c4ccc(OC[C@@H]5CO[C@@](Cn6cncn6)(c6ccc(F)cc6F)C5)cc4)CC3)cc2)c1=O` [POSACONAZOLE]?
Answer: MIC [1]: 0.25 µg/mL (≈ 0.357 µM); MIC [2]: 0.5 µg/mL (≈ 0.713 µM); MIC [3]: 0.25 µg/mL (≈ 0.357 µM); MIC [4]: 0.5 µg/mL (≈ 0.713 µM); MIC [5]: 2 µg/mL (≈ 2.85 µM); zone of inhibition at 5 µg/disc [6]: 22 mm; zone of inhibition at 5 µg/disc [7]: 17 mm; zone of inhibition at 5 µg/disc [8]: 20 mm; zone of inhibition at 5 µg/disc [9]: 21 mm; zone of inhibition at 5 µg/disc [10]: 14 mm; zone of inhibition at 5 µg/disc [11]: 17 mm; zone of inhibition at 5 µg/disc [12]: 15 mm; zone of inhibition at 5 µg/disc [13]: 20 mm; zone of inhibition at 5 µg/disc [14]: 14 mm; MFC [15]: 1 µg/mL (≈ 1.43 µM); MFC [16]: 0.5 µg/mL (≈ 0.713 µM); MFC [17]: 1 µg/mL (≈ 1.43 µM); MFC [18]: 0.5 µg/mL (≈ 0.713 µM); MFC [19]: > 16 µg/mL; MFC [20]: 0.5 µg/mL (≈ 0.713 µM); MFC [21]: 1 µg/mL (≈ 1.43 µM); MFC [22]: 0.5 µg/mL (≈ 0.713 µM); MFC [23]: 0.5 µg/mL (≈ 0.713 µM); MFC [24]: 16 µg/mL (≈ 22.8 µM); MFC [25]: 0.5 µg/mL (≈ 0.713 µM); MFC [26]: 16 µg/mL (≈ 22.8 µM); Activity [27]: Active; Activity [28]: Active; Activity [29]: Active; Activity [30]: 10%; Activity [31]: Active; Activity [32]: inactive; Activity [33]: inactive; MIC [34]: 2 µg/mL (≈ 2.85 µM)
